Reference: article PMC4646424 (Journal of medicinal chemistry, 2015)
Where two headings read alike, the source gives them in different places.

Tests used:
[1] = Particle formation by dynamic light scattering; format: physicochemical; conditions: for DLS detected (concentration at which particles were detected) / DLS particle radius: dynamic light scattering; for DLS particle radius: at the concentration detected
Outline: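 Particle formation was measured by dynamic light scattering following an earlier published method, with each test compound in buffer both without and with 0.01% Triton X-100. Read-outs were scattering intensity and average particle radius. For selected compounds, critical aggregation concentration was found by tracking scattering intensity as concentration rose, using three independent experiments. Forming aggregator-type particles was a required criterion.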

[2] = molecular target: monoamine oxygenase B (MAOB); conditions: read-out: Inhibition of MAOB; cited from earlier work
AmpC β-lactamase = AmpC β-lactamase (Escherichia coli, UniProt P00811); experiment: AmpC β-lactamase inhibition with and without Triton X-100; format: biochemical; conditions: for IC50: 1% DMSO
AmpC β-lactamase, sequence (P00811 20-377): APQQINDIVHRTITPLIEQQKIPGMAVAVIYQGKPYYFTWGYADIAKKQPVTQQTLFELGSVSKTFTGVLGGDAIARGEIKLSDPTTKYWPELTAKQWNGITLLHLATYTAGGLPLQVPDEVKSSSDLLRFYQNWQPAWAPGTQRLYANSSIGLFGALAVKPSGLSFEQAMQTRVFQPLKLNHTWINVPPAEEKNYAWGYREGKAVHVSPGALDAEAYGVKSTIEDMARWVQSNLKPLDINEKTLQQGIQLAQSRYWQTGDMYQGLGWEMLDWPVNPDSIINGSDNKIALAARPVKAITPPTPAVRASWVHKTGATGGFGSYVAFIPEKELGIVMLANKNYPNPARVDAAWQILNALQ
Outline: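 AmpC β-lactamase activity was measured following an earlier published method, with final DMSO at 1% in all samples. Concentration-response curves were run with and without 0.01% Triton X-100. Where detergent fully reversed inhibition, only the highest inhibitor concentration was tested. Values are means of duplicate samples from two independent experiments. Detergent-sensitive inhibition with IC50 better than 100 µM was one criterion for classing a compound as an aggregator.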

[3] = molecular target: cholesterol ester transferase protein (CETP); conditions: read-out: Inhibition of CETP; cited from earlier work
[4] = cited from earlier work; for Known aggregator status: previously reported
[5] = read-out: AmpC IC50 no Triton, no Triton X-100
[6] = read-out: AmpC IC50 plus Triton, plus 0.01% Triton X-100

For `COc1ccc2c(=O)cc(-c3ccc(C)cc3)oc2c1` [CHEMBL17052], the “Colloid formation by DLS” value ([1]; up to concentrations of at least 200 µM (Table 2)) is listed as “does not form colloids” and the IC50 [2] is listed as 11.3 µM.

With `Nc1sc2c(c1C(=O)c1ccc(Cl)cc1)CCCC2` [CHEMBL57997] the IC50 (AmpC β-lactamase; [5]) was 12.7 µM, the IC50 (AmpC β-lactamase; [6]) was > 100 µM and the “DLS detected (concentration at which particles were detected)” value (shortened to “DLS detected”) [1] was 21 µM. It also gave a DLS particle radius [1] of 270 nm.

For `Cc1ccccc1OCC(=O)Nc1ccc(-c2nc3cc(Cl)ccc3o2)cc1` [CHEMBL261275], the “Effect of 0.01% Triton X-100 on β-lactamase inhibition” value (AmpC β-lactamase; addition of 0.01% Triton X-100) was “fully abrogated”, the IC50 (AmpC β-lactamase; [5]) was 7 µM and the IC50 (AmpC β-lactamase; [6]) was > 100 µM. For the same compound, the “DLS detected” value [1] was 4 µM, the DLS particle radius [1] was 2312 nm and the IC50 [3] was 21 µM.

For `Cc1ccc(-c2noc(CN(C(=O)C(c3ccccc3)c3ccccc3)C(C)C)n2)cc1` [CHEMBL1304694], the IC50 (AmpC β-lactamase; [5]) was 8 µM, the IC50 (AmpC β-lactamase; [6]) was > 100 µM and the “DLS detected” value [1] was 20 µM. For the same compound, the DLS particle radius [1] was 456 nm.

With `Cc1cc(NS(=O)(=O)c2ccc(NC(=O)COc3c(C)cc(Br)cc3C)cc2)no1` [CHEMBL1333273] the IC50 (AmpC β-lactamase; [5]) was 146 µM, the IC50 (AmpC β-lactamase; [6]) was > 400 µM and the “DLS detected” value [1] was 100 µM. It also gave a DLS particle radius [1] of 49 nm.

With `CCOC(=O)c1c(-c2ccc(C)o2)csc1NC(=O)CSc1ncn[nH]1` [CHEMBL1347854] the IC50 (AmpC β-lactamase; [5]) was 29 µM, the IC50 (AmpC β-lactamase; [6]) was > 100 µM and the “DLS detected” value [1] was 10 µM. The DLS particle radius [1] was 115 nm.

For `C=CCOC(=O)c1[nH]c2c(c1C)C(=O)CC(c1ccco1)C2` (stereo not shown) [CHEMBL1359872], the IC50 (AmpC β-lactamase; [5]) was 10 µM, the IC50 (AmpC β-lactamase; [6]) was > 100 µM and the “DLS detected” value [1] was 10 µM. The DLS particle radius [1] was 405 nm.

In the case of `COc1ccc(OC(C)C(=O)N(C)Cc2nc(-c3ccc(OC)cc3)no2)cc1` (stereo not shown) [CHEMBL1508601], the IC50 (AmpC β-lactamase; [5]) is reported as 235 µM, the IC50 (AmpC β-lactamase; [6]) is reported as > 400 µM and the “DLS detected” value [1] is reported as 100 µM. It also gave a DLS particle radius [1] of 62 nm.

For `CN(CCC#N)C(=O)c1cc2c(s1)-c1ccccc1SC2` [CHEMBL1565380], the IC50 (AmpC β-lactamase; [5]) was 184 µM, the IC50 (AmpC β-lactamase; [6]) was > 400 µM and the “DLS detected” value [1] was 100 µM. The DLS particle radius [1] was 71 nm.

In the case of `CC(=O)c1c(O)c(C)c(O)c(Cc2c(O)c3c(c(C(=O)/C=C/c4ccccc4)c2O)OC(C)(C)C=C3)c1O` [Rottlerin], the Known aggregator status [4] is listed as “known aggregator at micromolar concentrations”.

In the case of `C[C@]12CC[C@@H]3c4ccc(O)cc4C[C@@H](CCCCCCCCC[S+]([O-])CCCC(F)(F)C(F)(F)F)[C@H]3[C@@H]1CC[C@@H]2O` (stereo partly shown) [fulvestrant], the Known aggregator status [4] is listed as “strong aggregators”.

For `CNC(=O)c1cc(Oc2ccc(NC(=O)Nc3ccc(Cl)c(C(F)(F)F)c3)cc2)ccn1` [sorafenib], the “CAC (critical aggregation concentration)” value ([4]; in biochemical buffer and in cell culture) is listed as 3.5 µM and the Known aggregator status [4] is listed as “strong aggregators”.
